Test results as given in ChEMBL document CHEMBL1121516, “Synthesis and biological activity of fluoroalkylamine derivatives of narcotic analgesics” (J Med Chem, 1980).
Active and inactive are the calls of the source. The calls are words filed in the database; no cut-off is given here.

Assays:
[1] = […] (pKa) value was evaluated; type: physicochemical
In short: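 pKa by potentiometric titration in distilled water at 24 °C. Compound dissolved at 5 to 7.5×10^-3 M and titrated with 0.1039 M NaOH, with pH change followed on a pH meter. Each compound run in triplicate.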

[2] = biological target: T1, Opioid receptors; mu/kappa/delta (Homo sapiens, UniProt P41145+P41143+P35372); test: Inhibition of Opioid receptors binding by inhibiting specific [3H]naloxone binding by 50% in the presence of 100 mM NaCl; type: protein assay, Cavia porcellus
[3] = species: Cavia porcellus; test: (§1) Antagonist potency was evaluated in the mouse vas deferens relative to naloxone = 1; type: functional
[4] = biological target: T1, Opioid receptors; mu/kappa/delta; test: Inhibition of Opioid receptors with [3H]naloxone binding in the absence of NaCl; type: protein assay, Cavia porcellus
[5] = species: Mus musculus; test: Analgesic activity determined in the mouse hot plate test expressed as ED50; I = inactive at 40; type: functional, organism-based
[6] = species: Mus musculus; test: Analgesic activity determined in the mouse hot plate test expressed as ED50
[7] = species: Mus musculus; test: Analgesic activity determined in the mouse hot plate test expressed as ED50; IA means in active to 100; type: functional, organism-based
[8] = species: Mus musculus; test: Analgesic activity determined in the mouse hot plate test expressed as ED50; value ranges from 3.2-6.1; type: functional
[9] = species: Mus musculus; test: Analgesic activity determined in the mouse hot plate test expressed as ED50; Range is 6.4-12.8; type: functional
[10] = test system: Rattus norvegicus; test: Serum citrate level when administered intraperitoneally at dose 45 mg/kg in 7 rats; type: functional, organism-based; parameters: dose 45 mg/kg
In short: (§2)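 Male Sprague–Dawley rats (200–225 g), dosed ip. Blood centrifuged to obtain serum, and citrate measured by the Camp and Farmer procedure. Values reported as mg/mL with SE.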

[11] = species: Cavia porcellus; test: Agonist potency was evaluated in the guinea pig ileum; type: functional
[12] = species: Cavia porcellus; test: Inhibitory Dose required to reduce electrically stimulated contractions by 50% in guinea pig ileum; I = Infinite; type: functional
[13] = test system: Rattus norvegicus; test: Serum citrate level when administered intraperitoneally at dose 12.5 mg/kg in 5 rats; type: functional, organism-based; parameters: dose 12.5 mg/kg; in short: as §2
[14] = species: Mus musculus; test: Analgesic activity determined in the mouse hot plate test expressed as ED50; Range is 17.8-72.1; type: functional
[15] = species: Mus musculus; test: Analgesic activity determined in the mouse hot plate test expressed as ED50; Range is 6.3-14.8; type: functional
[16] = species: Mus musculus; test: Equilibrium dissociation constant (Ke) against response produced by normorphine in the mouse vas deferens; type: functional
[17] = species: Mus musculus; test: as §1; type: functional
[18] = species: Cavia porcellus; test: Agonist potency evaluated in the guinea pig ileum; type: functional
[19] = species: Cavia porcellus; test: Inhibitory Dose required to reduce electrically stimulated contractions by 50% in guinea pig ileum; type: functional; details: read-out: ID50 (the source's name)
[20] = test system: Rattus norvegicus; test: Serum citrate level when administered intraperitoneally at dose 40 mg/kg in 6 rats; type: functional, organism-based; parameters: dose 40 mg/kg; in short: as §2
[21] = species: Mus musculus; test: Analgesic activity determined in the mouse hot plate test expressed as ED50; value ranges from 12.7-29.8; type: functional

SMILES | pKa [1] | IC50 [2] | IC50 [4] | also measured
CS(=O)(=O)O.C[C@H]1C2Cc3ccc(O)cc3[C@@]1(C)CCN2CC(F)(F)F | 4.56 | 2500 nM | 1700 nM | Agonist potency [3]: 0; ED50 [5]: inactive
CN1CC[C@]23c4c5ccc(O)c4O[C@H]2[C@@H](O)C=C[C@H]3[C@H]1C5 [MORPHINE] |  |  |  | ED50 [6]: 1.2 mg/kg
CCOC(=O)C1(c2ccccc2)CCN(CC(F)(F)F)CC1.Cl | 3.13 | 60000 nM | 10000 nM | ED50 [7]: inactive
CCOC(=O)C1(c2ccccc2)CCN(CC)CC1.Cl | 9.03 | 120000 nM | 5000 nM | ED50 [8]: 4.4 mg/kg
CCOC(=O)C1(c2ccccc2)CCN(CC(F)F)CC1.Cl | 5.23 | 110000 nM | 85000 nM | ED50 [7]: inactive
CS(=O)(=O)O.C[C@H]1C2Cc3ccc(O)cc3[C@@]1(C)CCN2CCF | 8.35 | 100 nM | 50 nM | ED50 [9]: 9.16 mg/kg; Level [10]: 121 mg/mL; Agonist potency [11]: 0; ID50 [12]: inactive
O=C(O)CF |  |  |  | Level [13]: 132 mg/mL
CCN1CC[C@]2(C)c3cc(O)ccc3CC1[C@@H]2C.CS(=O)(=O)O | 9.42 | 200 nM | 180 nM | ED50 [14]: 44.7 mg/kg
CS(=O)(=O)O.C[C@H]1C2Cc3ccc(O)cc3[C@@]1(C)CCN2CC(F)F | 6.52 | 1150 nM | 1000 nM | ED50 [15]: 9.7 mg/kg; Ke [16]: 2930 nM; Antagonist potency [17]: 0.001; Agonist potency [18]: 0.16; IC50 [19]: 453 nM
CCOC(=O)C1(c2ccccc2)CCN(CCF)CC1.Cl | 7.43 | 64000 nM | 20000 nM | Level [20]: 81 mg/mL; ED50 [21]: 19.4 mg/kg
